{"source": "ChEMBL document CHEMBL3272313", "about": "“3-Hydroxy-17-aralkylmorphinans as potential opiate receptor-site-directed alkylating agents” (J Med Chem, 1977)", "key": {"[1]": {"test_system": "Mus musculus", "assay": "Analgesic activity in sc dosed Swiss-Webster mouse after 30 mins", "format": "functional", "settings": "0.5 h"}, "[2]": {"test_system": "Mus musculus", "assay": "Inhibition of morphine sulfate-induced analgesic activity in Swiss-Webster mouse at 50 mg/kg, sc after 2 hrs", "format": "functional, organism-based", "set-up": "dose 50 mg/kg", "method_in_brief": "(§1)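 Male Swiss-Webster mice, 20–25 g. Challenge was 10 mg/kg morphine sulfate in 8–10 mice, read by the modified D'Amour–Smith test. Where block was seen, morphine ED50 (95% limits) was found by Litchfield–Wilcoxon.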"}, "[3]": {"test_system": "Mus musculus", "assay": "Analgesic activity in Swiss-Webster mouse assessed as time required for sustainance of activity at 50 mg/kg, sc", "format": "functional", "settings": "route subcutaneous"}, "[4]": {"test_system": "Mus musculus", "assay": "Analgesic activity in sc dosed Swiss-Webster mouse time of peak effect", "format": "functional"}, "[5]": {"test_system": "Mus musculus", "assay": "Analgesic activity in Swiss-Webster mouse assessed as time required for sustainance of activity at 100 mg/kg, sc", "format": "functional", "settings": "route subcutaneous"}, "[6]": {"test_system": "Mus musculus", "assay": "Inhibition of morphine sulfate-induced analgesic activity in Swiss-Webster mouse at 100 mg/kg, sc after 2 hrs", "format": "functional, organism-based", "set-up": "dose 100 mg/kg", "method_in_brief": "as §1"}, "[7]": {"test_system": "Mus musculus", "assay": "Inhibition of morphine sulfate-induced analgesic activity in Swiss-Webster mouse at 100 mg/kg, sc after 1 hr", "format": "functional, organism-based", "set-up": "dose 100 mg/kg", "method_in_brief": "as §1"}, "[8]": {"test_system": "Mus musculus", "assay": "Inhibition of morphine sulfate-induced analgesic activity in Swiss-Webster mouse at 5.3 mg/kg, sc after 3 hrs", "format": "functional, organism-based", "set-up": "dose 5.3 mg/kg", "method_in_brief": "as §1"}, "[9]": {"test_system": "Mus musculus", "assay": "Analgesic activity in Swiss-Webster mouse assessed as time required for sustainance of activity at 5.3 mg/kg, sc", "format": "functional", "settings": "route subcutaneous"}, "[10]": {"test_system": "Mus musculus", "assay": "Analgesic activity in Swiss-Webster mouse assessed as time required for sustainance of activity at 380 mg/kg, sc", "format": "functional", "settings": "route subcutaneous"}, "[11]": {"test_system": "Mus musculus", "assay": "Inhibition of morphine sulfate-induced analgesic activity in Swiss-Webster mouse at 380 mg/kg, sc after 5.5 hrs", "format": "functional, organism-based", "set-up": "dose 380 mg/kg", "method_in_brief": "as §1"}, "[12]": {"test_system": "Mus musculus", "assay": "Ratio of morphine ED50 to compound ED50 for sc dosed Swiss-Webster mouse", "format": "functional"}, "[13]": {"test_system": "Mus musculus", "assay": "Inhibition of morphine sulfate-induced analgesic activity in Swiss-Webster mouse at 2.6 mg/kg, sc after 2.5 hrs", "format": "functional, organism-based", "set-up": "dose 2.6 mg/kg", "method_in_brief": "as §1"}, "[14]": {"test_system": "Mus musculus", "assay": "Analgesic activity in Swiss-Webster mouse assessed as time required for sustainance of activity at 2.6 mg/kg, sc", "format": "functional", "settings": "route subcutaneous"}, "[15]": {"test_system": "Mus musculus", "assay": "Analgesic activity in Swiss-Webster mouse assessed as time required for sustainance of activity at 350 mg/kg, sc", "format": "functional", "settings": "route subcutaneous"}, "[16]": {"test_system": "Mus musculus", "assay": "Inhibition of morphine sulfate-induced analgesic activity in Swiss-Webster mouse at 350 mg/kg, sc after 2 hrs", "format": "functional, organism-based", "set-up": "dose 350 mg/kg", "method_in_brief": "as §1"}, "[17]": {"species_on_record": "Mus musculus", "assay": "Narcotic agonist activity in morphine-dependent mouse assessed as suppression of abstinence", "format": "functional, organism-based", "method_in_brief": "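Single-dose suppression test in morphine-dependent mice after withdrawal (method of Takemori et al.); compound given sc.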"}, "[18]": {"test_system": "Mus musculus", "assay": "Analgesic activity in Swiss-Webster mouse assessed as time required for sustainance of activity at 2.7 mg/kg, sc", "format": "functional", "settings": "route subcutaneous"}, "[19]": {"test_system": "Mus musculus", "assay": "Analgesic activity in Swiss-Webster mouse assessed as time required for sustainance of activity at 20 mg/kg, sc", "format": "functional", "settings": "route subcutaneous"}}, "note": "The source made the active and inactive calls. The rule behind the calls is not given here."}
{"smiles": "O=C1C=CC(=O)N1c1cccc(CCCN2CC[C@]34CCCC[C@H]3[C@H]2Cc2ccc(O)cc24)c1", "values": [{"measurement": "ED50", "setting": "[1]", "result": "> 50", "unit": "mg/kg"}, {"measurement": "inhibition", "setting": "[2]", "result": "Active"}, {"measurement": "Time", "setting": "[3]", "result": 2, "unit": "h"}]}
{"smiles": "CN1CC[C@]23c4c5ccc(O)c4O[C@H]2[C@@H](O)C=C[C@H]3[C@H]1C5.CN1CC[C@]23c4c5ccc(O)c4O[C@H]2[C@@H](O)C=C[C@H]3[C@H]1C5.O=S(=O)(O)O", "values": [{"measurement": "ED50", "setting": "[1]", "result": 4.9, "unit": "mg/kg"}, {"measurement": "Time", "setting": "[4]", "result": 30, "unit": "min"}]}
{"smiles": "CCOC(=O)/C=C\\C(=O)Nc1cccc(CCCN2CC[C@]34CCCC[C@H]3[C@H]2Cc2ccc(O)cc24)c1", "values": [{"measurement": "ED50", "setting": "[1]", "result": "> 100", "unit": "mg/kg"}, {"measurement": "inhibition", "setting": "[2]", "result": "Active"}, {"measurement": "Time", "setting": "[3]", "result": 2, "unit": "h"}]}
{"smiles": "CCOC(=O)/C=C/C(=O)Nc1ccc(CCCN2CC[C@]34CCCC[C@H]3[C@H]2Cc2ccc(O)cc24)cc1", "values": [{"measurement": "ED50", "setting": "[1]", "result": 28.4, "unit": "mg/kg"}, {"measurement": "Time", "setting": "[5]", "result": 2, "unit": "h"}, {"measurement": "inhibition", "setting": "[6]", "result": "Active"}, {"measurement": "Time", "setting": "[4]", "result": 30, "unit": "min"}]}
{"smiles": "CCOC(=O)CCC(=O)Nc1ccccc1CCN1CC[C@]23CCCC[C@H]2[C@H]1Cc1ccc(O)cc13", "values": [{"measurement": "ED50", "setting": "[1]", "result": "> 100", "unit": "mg/kg"}, {"measurement": "Time", "setting": "[5]", "result": 1, "unit": "h"}, {"measurement": "inhibition", "setting": "[7]", "result": "Active"}]}
{"smiles": "O=C(CBr)Nc1cccc(CCN2CC[C@]34CCCC[C@H]3[C@H]2Cc2ccc(O)cc24)c1", "values": [{"measurement": "ED50", "setting": "[1]", "result": 0.58, "unit": "mg/kg"}, {"measurement": "inhibition", "setting": "[8]", "result": "Active"}, {"measurement": "Time", "setting": "[9]", "result": 3, "unit": "h"}, {"measurement": "Time", "setting": "[4]", "result": 30, "unit": "min"}]}
{"smiles": "CC(=O)Oc1ccc2c(c1)[C@@]13CCCC[C@H]1[C@@H](C2)N(CCCc1ccc(N2C(=O)C=CC2=O)cc1)CC3", "values": [{"measurement": "ED50", "setting": "[1]", "result": "> 50", "unit": "mg/kg"}, {"measurement": "inhibition", "setting": "[2]", "result": "Active"}, {"measurement": "Time", "setting": "[3]", "result": 2, "unit": "h"}]}
{"smiles": "O=C(CBr)Nc1ccccc1CCCN1CC[C@]23CCCC[C@H]2[C@H]1Cc1ccc(O)cc13", "values": [{"measurement": "ED50", "setting": "[1]", "result": "> 100", "unit": "mg/kg"}, {"measurement": "Time", "setting": "[5]", "result": 1, "unit": "h"}, {"measurement": "inhibition", "setting": "[7]", "result": "Active"}]}
{"smiles": "CCOC(=O)/C=C/C(=O)Nc1ccccc1CCN1CC[C@]23CCCC[C@H]2[C@H]1Cc1ccc(O)cc13", "values": [{"measurement": "ED50", "setting": "[1]", "result": "> 150", "unit": "mg/kg"}]}
{"smiles": "O=C(CBr)Nc1ccc(CCCN2CC[C@]34CCCC[C@H]3[C@H]2Cc2ccc(O)cc24)cc1", "values": [{"measurement": "ED50", "setting": "[1]", "result": "> 100", "unit": "mg/kg"}, {"measurement": "Time", "setting": "[5]", "result": 1, "unit": "h"}, {"measurement": "inhibition", "setting": "[7]", "result": "Active"}]}
{"smiles": "CCOC(=O)/C=C\\C(=O)Nc1ccccc1CCCN1CC[C@]23CCCC[C@H]2[C@H]1Cc1ccc(O)cc13", "values": [{"measurement": "ED50", "setting": "[1]", "result": "> 100", "unit": "mg/kg"}, {"measurement": "Time", "setting": "[5]", "result": 2, "unit": "h"}, {"measurement": "inhibition", "setting": "[6]", "result": "Active"}]}
{"smiles": "CCOC(=O)/C=C/C(=O)Nc1cccc(CCCN2CC[C@]34CCCC[C@H]3[C@H]2Cc2ccc(O)cc24)c1", "values": [{"measurement": "ED50", "setting": "[1]", "result": 76.5, "unit": "mg/kg"}, {"measurement": "Time", "setting": "[10]", "result": 5.5, "unit": "h"}, {"measurement": "inhibition", "setting": "[11]", "result": "Active"}, {"measurement": "Time", "setting": "[4]", "result": 30, "unit": "min"}]}
{"smiles": "CCOC(=O)/C=C/C(=O)Nc1ccc(CCN2CC[C@]34CCCC[C@H]3[C@H]2Cc2ccc(O)cc24)cc1", "values": [{"measurement": "Ratio ED50", "setting": "[12]", "result": 4}, {"measurement": "ED50", "setting": "[1]", "result": 1.2, "unit": "mg/kg"}, {"measurement": "inhibition", "setting": "[13]", "result": "Active"}, {"measurement": "Time", "setting": "[14]", "result": 2.5, "unit": "h"}, {"measurement": "Time", "setting": "[4]", "result": 60, "unit": "min"}]}
{"smiles": "CCOC(=O)/C=C/C(=O)Nc1ccccc1CCCN1CC[C@]23CCCC[C@H]2[C@H]1Cc1ccc(O)cc13", "values": [{"measurement": "ED50", "setting": "[1]", "result": 84, "unit": "mg/kg"}, {"measurement": "Time", "setting": "[15]", "result": 2, "unit": "h"}, {"measurement": "inhibition", "setting": "[16]", "result": "Active"}, {"measurement": "Time", "setting": "[4]", "result": 15, "unit": "min"}]}
{"smiles": "CCOC(=O)CCC(=O)Nc1ccc(CCN2CC[C@]34CCCC[C@H]3[C@H]2Cc2ccc(O)cc24)cc1", "values": [{"measurement": "Ratio ED50", "setting": "[12]", "result": 4}, {"measurement": "ED50", "setting": "[1]", "result": 0.71, "unit": "mg/kg"}, {"measurement": "inhibition", "setting": "[17]", "result": "Active"}, {"measurement": "Time", "setting": "[4]", "result": 60, "unit": "min"}, {"measurement": "Time", "setting": "[18]", "result": 4, "unit": "h"}]}
{"smiles": "CC(=O)Oc1ccc2c(c1)[C@@]13CCCC[C@H]1[C@@H](C2)N(CCc1ccccc1N1C(=O)C=CC1=O)CC3", "values": [{"measurement": "ED50", "setting": "[1]", "result": 11.7, "unit": "mg/kg"}, {"measurement": "Time", "setting": "[19]", "result": 2, "unit": "h"}, {"measurement": "Time", "setting": "[4]", "result": 30, "unit": "min"}]}
